Measurements reported in PMC9780517 (Experimental and Therapeutic Medicine, 2022).
“Also recorded” adds a separate entry of the source.

Key:
hiPSC-CMs [1] = assay: Field potential; format: cell-based, human; conditions: for FPDc prolongation (in words): concentration relative to ETPC
hiPSC-CMs [2] = assay: Myocardial cell activity; format: cell-based, human; conditions: for Effect on Ampl (cell activity / cell viability) / Effect on BPM (beats per minute): concentration relative to ETPC
In short: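 Human iPSC-derived cardiomyocytes (mostly ventricular; four batches) were grown 14-21 days on fibronectin-coated impedance/field-potential sensor plates at 37°C, 5% CO2. The medium was changed on dosing day, and test compound was added 3-4 h later, with 0.1% DMSO as control. Reads were taken every 30 min for 2 h, then every 2 h for >24 h. There were 3-4 concentrations, triplicate wells each. Ampl and BPM were normalized to pre-dose values.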

[3] = ref 21 (Blinova et al); cited from earlier work

| Structure (SMILES) | Arrhythmia-like waveforms (in words) (hiPSC-CMs [1]) | Effect on Ampl (cell activity / cell viability) (hiPSC-CMs [2]) | Effect on BPM (beats per minute) (hiPSC-CMs [2]) | other results |
| --- | --- | --- | --- | --- |
| COc1ccc(CCN2CCC(Nc3nc4ccccc4n3Cc3ccc(F)cc3)CC2)cc1 [Astemizole] | caused arrhythmia-like waveforms | decreased the activity of cardiomyocytes at a concentration higher than ETPC | decrease BPM | – |
| CN1CCN(CCCCN2C(=O)CN(/N=C/c3ccc(-c4ccc(Cl)cc4)o3)C2=O)CC1 [Azimilide] | induce arrhythmia-like waveforms | – | – | FPDc prolongation (in words) (hiPSC-CMs [1]): FPDc prolongation at concentrations lower than ETPC |
| CN(C)CCCN1c2ccccc2Sc2ccc(Cl)cc21 [Chlorpromazine] | – | decreased the activity of cardiomyocytes at a concentration higher than ETPC | decrease BPM | Predicted risk, LR model of Blinova et al [3]: low-risk |
| COc1cc(N)c(Cl)cc1C(=O)NC1CCN(CCCOc2ccc(F)cc2)CC1OC (stereo not drawn) [Cisapride] | – | decreased the activity of cardiomyocytes at a concentration higher than ETPC | decrease BPM | – |
| CC[C@H]1OC(=O)[C@H](C)[C@@H](O[C@H]2C[C@@](C)(OC)[C@@H](O)[C@H](C)O2)[C@H](C)[C@@H](O[C@@H]2O[C@H](C)C[C@H](N(C)C)[C@H]2O)[C@](C)(OC)C[C@@H](C)C(=O)[C@H](C)[C@@H](O)[C@]1(C)O [Clarithromycin] | – | decreased the activity of cardiomyocytes at a concentration higher than ETPC | decrease BPM | FPDc prolongation (in words) (hiPSC-CMs [1]): no FPDc prolongation was observed; also recorded: FPDc showed shortening; FPDc prolongation at the highest concentration (hiPSC-CMs [1]; highest concentration of 100 µM, repeated in triplicate): no FPDc prolongation was observed |
| CN1CCN(C2=Nc3cc(Cl)ccc3Nc3ccccc32)CC1 [Clozapine] | caused arrhythmia-like waveforms | – | – | Concentration at which FPDc prolongation was observed (hiPSC-CMs [1]): 42 % of the ETPC |
| COc1ccc([C@@H]2Sc3ccccc3N(CCN(C)C)C(=O)[C@@H]2OC(C)=O)cc1 [Diltiazem] | – | decreased the activity of cardiomyocytes at a concentration higher than ETPC | BPM was decreased | – |
| CC(C)N(CCC(C(N)=O)(c1ccccc1)c1ccccn1)C(C)C (stereo not drawn) [Disopyramide] | induce arrhythmia-like waveforms | decreased cell activity at concentrations less than ETPC | – | FPDc prolongation (in words) (hiPSC-CMs [1]): FPDc prolongation at concentrations lower than ETPC |
| CN(CCOc1ccc(NS(C)(=O)=O)cc1)CCc1ccc(NS(C)(=O)=O)cc1 [Dofetilide] | no arrhythmia-like events were observed; also recorded: No arrhythmia-like waveforms were observed | – | – | Concentration at which arrhythmia-like waveforms were observed (hiPSC-CMs [1]): > 150 times of the ETPC; FPDc prolongation (in words) (hiPSC-CMs [1]): FPDc prolongation at concentrations higher than ETPC; Beating of the cells at the maximum concentration (hiPSC-CMs [2]; 0.3 µm (150 times of the ETPC)): cells stopped beating |
| O=c1[nH]c2ccccc2n1CCCN1CCC(n2c(=O)[nH]c3cc(Cl)ccc32)CC1 [Domperidone] | caused arrhythmia-like waveforms | – | – | – |
| O=C(CCCN1CC=C(n2c(=O)[nH]c3ccccc32)CC1)c1ccc(F)cc1 [Droperidol] | caused arrhythmia-like waveforms | decreased the activity of cardiomyocytes at a concentration higher than ETPC | decrease BPM | – |
| O=C(NCC1CCCCN1)c1cc(OCC(F)(F)F)ccc1OCC(F)(F)F (stereo not drawn) [Flecainide] | – | – | – | Concentration at which arrhythmia-like waveforms were observed (hiPSC-CMs [1]): 1.33 times of the ETPC |
| CCCCCCCN(CC)CCCC(O)c1ccc(NS(C)(=O)=O)cc1 (stereo not drawn) [Ibutilide] | induce arrhythmia-like waveforms | decreased cell activity at concentrations less than ETPC | BPM decrease at concentrations less than ETPC | Concentration at which arrhythmia-like waveforms were observed (hiPSC-CMs [1]): 10 % of the ETPC; FPDc prolongation (in words) (hiPSC-CMs [1]): FPDc prolongation at concentrations lower than ETPC |
| CCOC(=O)N1CCC(=C2c3ccc(Cl)cc3CCc3cccnc32)CC1 [Loratadine] | – | decreased the activity of cardiomyocytes at a concentration higher than ETPC | – | – |
| CCC(=O)C(CC(C)N(C)C)(c1ccccc1)c1ccccc1 (stereo not drawn) [Methadone] | – | decreased the cell activity of cardiomyocytes at concentrations greater than ETPC | decreased BPM at a concentration greater than ETPC | – |
| COCCc1ccc(OCC(O)CNC(C)C)cc1 (stereo not drawn) [Metoprolol] | – | decreased the activity of cardiomyocytes at a concentration higher than ETPC | BPM was decreased | Concentration at which FPDc prolongation was observed (hiPSC-CMs [1]): 6 % of the ETPC |
| Cc1cccc(C)c1OCC(C)N (stereo not drawn) [Mexiletine] | – | decreased the activity of cardiomyocytes at a concentration higher than ETPC | BPM was decreased | Concentration at which FPDc prolongation was observed (hiPSC-CMs [1]): 1.2 times of the ETPC |
| COc1c(N2C[C@@H]3CCCN[C@@H]3C2)c(F)cc2c(=O)c(C(=O)O)cn(C3CC3)c12 [Moxifloxacin] | – | – | decreased BPM at a concentration greater than ETPC | – |
| NC(=O)c1cccnc1 [Nicotinamide] | – | decreased the cell activity of cardiomyocytes at concentrations greater than ETPC | decreased BPM | – |
| COC(=O)C1=C(C)NC(C)=C(C(=O)OC)C1c1ccccc1[N+](=O)[O-] [Nifedipine] | – | decreased the activity of cardiomyocytes at a concentration higher than ETPC | – | – |
| CCOC(=O)C1=C(C)NC(C)=C(C(=O)OC)C1c1cccc([N+](=O)[O-])c1 (stereo not drawn) [Nitrendipine] | – | decreased the activity of cardiomyocytes at a concentration higher than ETPC | – | Concentration at which arrhythmia-like waveforms were observed (hiPSC-CMs [1]): 331.1 times of the ETPC |
| Cc1nccn1CC1CCc2c(c3ccccc3n2C)C1=O (stereo not drawn) [Ondansetron] | caused arrhythmia-like waveforms | decreased the activity of cardiomyocytes at a concentration higher than ETPC | decrease BPM | Concentration at which arrhythmia-like waveforms were observed (hiPSC-CMs [1]): 81 % of the ETPC |
| O=c1[nH]c2ccccc2n1C1CCN(CCCC(c2ccc(F)cc2)c2ccc(F)cc2)CC1 [Pimozide] | caused arrhythmia-like waveforms | decreased the activity of cardiomyocytes at a concentration higher than ETPC | decrease BPM | – |
| C=C[C@H]1C[N@@]2CC[C@H]1C[C@@H]2[C@@H](O)c1ccnc2ccc(OC)cc12 [Quinidine] | induce arrhythmia-like waveforms | decreased cell activity at concentrations less than ETPC | BPM decrease at concentrations less than ETPC | FPDc prolongation (in words) (hiPSC-CMs [1]): FPDc prolongation at concentrations lower than ETPC |
| COc1ccccc1OCC(O)CN1CCN(CC(=O)Nc2c(C)cccc2C)CC1 (stereo not drawn) [Ranolazine] | – | – | – | Concentration at which FPDc prolongation was observed (hiPSC-CMs [1]): 51 % of the ETPC; Concentration at which arrhythmia-like waveforms were observed (hiPSC-CMs [1]): 15.4 times of the ETPC |
| CC(C)NCC(O)c1ccc(NS(C)(=O)=O)cc1 (stereo not drawn) [Sotalol] | induce arrhythmia-like waveforms | – | BPM decrease at concentrations less than ETPC | FPDc prolongation (in words) (hiPSC-CMs [1]): FPDc prolongation at concentrations lower than ETPC |
| CC/C(=C(\c1ccccc1)c1ccc(OCCN(C)C)cc1)c1ccccc1 [Tamoxifen] | – | decreased the activity of cardiomyocytes at a concentration higher than ETPC | BPM was decreased | Concentration at which arrhythmia-like waveforms were observed (hiPSC-CMs [1]): 142.9 times of the ETPC |
| CC(C)(C)c1ccc(C(O)CCCN2CCC(C(O)(c3ccccc3)c3ccccc3)CC2)cc1 (stereo not drawn) [Terfenadine] | – | decreased the activity of cardiomyocytes at a concentration higher than ETPC | decrease BPM | – |
| COc1cc2c(Nc3ccc(Br)cc3F)ncnc2cc1OCC1CCN(C)CC1 [Vandetanib] | induce arrhythmia-like waveforms | – | BPM decrease at concentrations less than ETPC | FPDc prolongation (in words) (hiPSC-CMs [1]): FPDc prolongation at concentrations higher than ETPC |
| COc1ccc(CCN(C)CCCC(C#N)(c2ccc(OC)c(OC)c2)C(C)C)cc1OC (stereo not drawn) [Verapamil] | – | decreased the activity of cardiomyocytes at a concentration higher than ETPC | – | – |
